Columns and labels:
hA3AR = target: T1, hA3AR (Homo sapiens, UniProt P0DMS8); assay: cAMP functional assay at the hA3AR expressed in CHO cells; type: cell-based; conditions: for Emax at 10 µM: CHO, read-out: maximal stimulation of cAMP formation / % activation relative to the full agonist 16 (= 100%); for functional behaviour at hA3AR: cAMP assay, CHO cells
T1 sequence (P0DMS8 1-318): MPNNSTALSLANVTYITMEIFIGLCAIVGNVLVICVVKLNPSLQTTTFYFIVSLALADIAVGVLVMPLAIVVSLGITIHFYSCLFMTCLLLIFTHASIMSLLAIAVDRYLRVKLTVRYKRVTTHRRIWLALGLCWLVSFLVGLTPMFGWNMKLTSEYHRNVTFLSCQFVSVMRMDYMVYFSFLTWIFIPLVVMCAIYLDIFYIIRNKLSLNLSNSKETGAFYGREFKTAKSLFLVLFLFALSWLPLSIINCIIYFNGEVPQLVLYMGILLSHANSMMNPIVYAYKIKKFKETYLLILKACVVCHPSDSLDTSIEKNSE
Method in brief: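 Recombinant hA3AR-CHO cells, plated 24 h, washed with DMEM/50 mM HEPES pH 7.4. Treated with agonists and/or test compound plus rolipram (10 μM) and adenosine deaminase (3 units/mL); forskolin (10 μM) added at 45 min, incubation continued 15 min. Lysed with ice-cold 0.1 M HCl. cAMP quantified by PKA competition with [3H]cAMP (2 nM), GF/C filtration, scintillation, against cAMP standard curve. Mean ± SEM.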

hA2AAR = hA2AAR (Homo sapiens, UniProt P29274); assay: Radioligand binding at hA2AAR; conditions: 4a versus truncated 4′-thioadenosine derivative 2
Chain of hA2AAR (P29274 whole entry, the tested form may be a part): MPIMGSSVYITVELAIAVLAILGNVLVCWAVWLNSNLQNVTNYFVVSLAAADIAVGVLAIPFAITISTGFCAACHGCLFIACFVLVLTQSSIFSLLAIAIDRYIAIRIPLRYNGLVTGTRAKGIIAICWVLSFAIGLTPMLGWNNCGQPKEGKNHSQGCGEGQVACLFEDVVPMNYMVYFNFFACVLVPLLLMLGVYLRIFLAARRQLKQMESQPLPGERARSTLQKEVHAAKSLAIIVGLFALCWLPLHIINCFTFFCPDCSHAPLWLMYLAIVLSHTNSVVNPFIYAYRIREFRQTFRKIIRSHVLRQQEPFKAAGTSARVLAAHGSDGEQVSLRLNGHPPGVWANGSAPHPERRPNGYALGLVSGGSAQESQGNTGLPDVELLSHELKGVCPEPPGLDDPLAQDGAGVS

A2BAR = conditions: read-out: EC50 for activation of A2BAR; ref [5]; cited from earlier work
A1, A2A, and A3ARs = conditions: read-out: EC50 for activation of A1, A2A, and A3ARs; ref [5]; cited from earlier work

SMILES	Emax at 10 µM (hA3AR) [%]	functional behaviour at hA3AR (hA3AR)	further results
CCCCC#Cc1nc(NCc2cccc(F)c2)c2ncn([C@H]3[C@H](O)[C@H](O)[C@@H]4C[C@@H]43)c2n1 [4i, (1R,2R,3S,4R,5S)-4-(6-(3-Fluorobenzylamino)-2-(hex-1-ynyl)-9H-purin-9-yl)bicyclo[3.1.0] hexane-2,3-diol]	18.9 ± 7.5	partial agonists	–
CCCCC#Cc1nc(NCc2cccc(Br)c2)c2ncn([C@H]3[C@H](O)[C@H](O)[C@@H]4C[C@@H]43)c2n1 [4g, (1R,2R,3S,4R,5S)-4-(6-(3-Bromobenzylamino)-2-(hex-1-ynyl)-9H-purin-9-yl)bicyclo[3.1.0]hexane-2,3-diol]	–	antagonists	–
CCCCC#Cc1nc(NCc2cccc(I)c2)c2ncn([C@H]3[C@H](O)[C@H](O)[C@@H]4C[C@@H]43)c2n1 [4f, (1R,2R,3S,4R,5S)-4-(6-(3-Iodobenzylamino)-2-(hex-1-ynyl)-9H-purin-9-yl)bicyclo[3.1.0]hexane-2,3-diol]	–	antagonists	–
CCCCC#Cc1nc(N)c2ncn([C@H]3[C@H](O)[C@H](O)[C@@H]4C[C@@H]43)c2n1 [4a, (1R,2R,3S,4R,5S)-4-(6-Amino-2-(hex-1-ynyl)-9H-purin-9-yl)bicyclo[3.1.0]hexane-2,3-diol]	–	–	fold less potent than 2 in binding affinity at the hA2AAR (hA2AAR): 14 fold and ≈ 14 fold

The next lines start with results.

Emax at 10 µM (hA3AR) [%]	functional behaviour at hA3AR (hA3AR)	SMILES	further results
15.5 ± 6.7	partial agonists	CCCCC#Cc1nc(NCC)c2ncn([C@H]3[C@H](O)[C@H](O)[C@@H]4C[C@@H]43)c2n1 [4c, (1R,2R,3S,4R,5S)-4-(6-(ethylamino)-2-(hex-1-ynyl)-9H-purin-9-yl)bicyclo[3.1.0]hexane-2,3-diol]	–
27.1 ± 14.6	partial agonists	CCCCC#Cc1nc(NC2CCCC2)c2ncn([C@H]3[C@H](O)[C@H](O)[C@@H]4C[C@@H]43)c2n1 [4e, (1R,2R,3S,4R,5S)-4-(6-(Cyclopentylamino)-2-(hex-1-ynyl)-9H-purin-9-yl)bicyclo[3.1.0]hexane-2,3-diol]	–
–	antagonists	CCCCC#Cc1nc(NCc2cccc(Cl)c2)c2ncn([C@H]3[C@H](O)[C@H](O)[C@@H]4C[C@@H]43)c2n1 [4h, (1R,2R,3S,4R,5S)-4-(6-(3-Chlorobenzylamino)-2-(hex-1-ynyl)-9H-purin-9-yl)bicyclo[3.1.0] hexane-2,3-diol]	–
19.8 ± 4.6	partial agonists	CCCCC#Cc1nc(NC2CC2)c2ncn([C@H]3[C@H](O)[C@H](O)[C@@H]4C[C@@H]43)c2n1 [4d, (1R,2R,3S,4R,5S)-4-(6-(Cyclopropylamino)-2-(hex-1-ynyl)-9H-purin-9-yl)bicyclo[3.1.0]hexane-2,3-diol]	–
–	partial agonist	CCCCC#Cc1nc(NC)c2ncn([C@H]3[C@H](O)[C@H](O)[C@@H]4C[C@@H]43)c2n1 [4b]	–

Source: publication PMC3954500 (Journal of Medicinal Chemistry, 2014)
